According to ChEMBL document CHEMBL4673335, “Store-Operated Calcium Entry as a Therapeutic Target in Acute Pancreatitis: Discovery and Development of Drug-Like SOCE Inhibitors” (J Med Chem, 2020):
Values belong to the compound of their own block, whether it stands above or below them. The source made the active and inactive calls. No cut-off for these calls is given here.

How the values were obtained:
Format in all cases: cell-based
[1] = biological target: T1, ORAI1/STIM1 (Homo sapiens) (UniProt Q96D31+Q13586); experiment: Inhibition of STIM1/Orai1 (unknown origin) expressed in HEK293 cells assessed as reduction in tBHQ-induced calcium response by measuring decrease in slope of calcium entry at 10 uM relative to control
T1 sequence (Q13586 23-685 partner limits assumed): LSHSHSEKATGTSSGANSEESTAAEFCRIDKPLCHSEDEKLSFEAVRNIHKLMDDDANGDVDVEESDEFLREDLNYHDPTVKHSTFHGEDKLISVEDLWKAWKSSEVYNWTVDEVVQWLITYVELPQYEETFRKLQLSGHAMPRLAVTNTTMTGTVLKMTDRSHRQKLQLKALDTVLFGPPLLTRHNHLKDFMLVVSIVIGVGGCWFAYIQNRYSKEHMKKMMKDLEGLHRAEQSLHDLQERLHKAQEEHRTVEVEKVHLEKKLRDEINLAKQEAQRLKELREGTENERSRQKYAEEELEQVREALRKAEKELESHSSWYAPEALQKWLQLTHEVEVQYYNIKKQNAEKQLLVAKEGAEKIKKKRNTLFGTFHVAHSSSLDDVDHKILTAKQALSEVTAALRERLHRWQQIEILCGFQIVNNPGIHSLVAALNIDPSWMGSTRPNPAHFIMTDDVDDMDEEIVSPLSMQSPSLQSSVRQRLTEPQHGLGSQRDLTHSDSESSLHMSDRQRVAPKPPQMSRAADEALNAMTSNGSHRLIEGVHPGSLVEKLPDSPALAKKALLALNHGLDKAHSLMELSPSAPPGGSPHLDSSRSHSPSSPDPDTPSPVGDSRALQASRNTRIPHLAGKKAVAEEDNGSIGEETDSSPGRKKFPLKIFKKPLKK
T1 sequence (Q96D31 whole entry): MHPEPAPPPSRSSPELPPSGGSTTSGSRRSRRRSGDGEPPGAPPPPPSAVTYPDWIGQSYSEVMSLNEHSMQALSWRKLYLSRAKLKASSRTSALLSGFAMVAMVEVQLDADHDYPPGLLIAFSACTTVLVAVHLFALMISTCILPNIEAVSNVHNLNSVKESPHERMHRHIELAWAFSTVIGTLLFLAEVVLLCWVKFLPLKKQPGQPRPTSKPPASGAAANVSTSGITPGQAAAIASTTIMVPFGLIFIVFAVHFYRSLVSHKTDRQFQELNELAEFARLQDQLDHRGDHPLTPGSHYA
In short: (§1)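 HEK cells, calcium imaging by fluorescence microscopy. Ca2+ added after 600 s and intracellular levels recorded. Traces averaged over 200 cells, then scored as AUC, peak amplitude and slope of the Ca2+ rise versus untreated control. Compound working solutions diluted from a 50 mM DMSO stock to 0.1% DMSO in physiologic buffer.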

ORAI1/STIM1 = ORAI1/STIM1 (Homo sapiens, UniProt Q13586+Q96D31); experiment: Inhibition of STIM1/Orai1 (unknown origin) expressed in HEK293 cells assessed as reduction in tBHQ-induced calcium response
Sequence of ORAI1/STIM1 (Q96D31 whole entry): as above
Sequence of ORAI1/STIM1 (Q13586 whole entry): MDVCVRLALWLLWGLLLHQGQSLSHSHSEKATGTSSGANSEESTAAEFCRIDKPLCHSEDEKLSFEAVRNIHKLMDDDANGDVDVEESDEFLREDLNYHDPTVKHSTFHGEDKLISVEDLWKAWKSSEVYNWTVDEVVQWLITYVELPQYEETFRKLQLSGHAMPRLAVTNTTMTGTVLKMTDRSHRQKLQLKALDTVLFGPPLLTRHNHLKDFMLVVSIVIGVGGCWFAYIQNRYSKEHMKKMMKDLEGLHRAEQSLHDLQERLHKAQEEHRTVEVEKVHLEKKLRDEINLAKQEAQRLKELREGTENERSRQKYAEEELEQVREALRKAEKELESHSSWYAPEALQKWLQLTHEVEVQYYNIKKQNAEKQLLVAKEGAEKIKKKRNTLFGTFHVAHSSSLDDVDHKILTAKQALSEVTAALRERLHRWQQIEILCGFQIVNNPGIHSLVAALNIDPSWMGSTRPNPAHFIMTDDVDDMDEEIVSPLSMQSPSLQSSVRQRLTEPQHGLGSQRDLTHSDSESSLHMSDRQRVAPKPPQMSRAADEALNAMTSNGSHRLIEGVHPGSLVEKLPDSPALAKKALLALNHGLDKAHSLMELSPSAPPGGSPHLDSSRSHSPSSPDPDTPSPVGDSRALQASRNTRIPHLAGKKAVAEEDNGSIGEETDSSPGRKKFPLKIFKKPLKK

HEK293 [2] = experiment: Cytotoxicity in HEK293 cells assessed as cell viability at 10 uM after 24 hrs by MTT assay; conditions: human, hek293, 24 h
In short: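 MTT viability assay. HEK cells seeded at 20,000 per well, treated 24 h after plating for a further 24 h. MTT at 0.25 mg/mL final for 60 min at 37 °C. Crystals dissolved in isopropyl alcohol/HCl (1 M), absorbance read at 570 nm. Compounds diluted to 0.1% DMSO in culture medium.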

[3] = biological target: T1, ORAI1/STIM1 (Homo sapiens); experiment: Inhibition of STIM1/Orai1 (unknown origin) expressed in HEK293 cells assessed as reduction in tBHQ-induced calcium response at 10 uM relative to control; in short: as §1
[4] = biological target: T1, ORAI1/STIM1 (Homo sapiens); experiment: Inhibition of STIM1/Orai1 (unknown origin) expressed in HEK293 cells assessed as reduction in tBHQ-induced calcium response by measuring decrease in peak amplitude of calcium entry at 10 uM relative to control; in short: as §1
[5] = biological target: T1, ORAI1/STIM1 (Homo sapiens); experiment: Inhibition of STIM1/Orai1 (unknown origin) expressed in HEK293 cells assessed as reduction in tBHQ-induced calcium response by measuring decrease in calcium entry AUC at 10 uM relative to control; in short: as §1
HEK293 [6] = experiment: Cytotoxicity in HEK293 cells assessed as cell viability at 50 uM after 72 hrs by MTT assay; conditions: human, hek293, 72 h
In short: (§2)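 MTT viability in HEK cells after 72 h treatment at 50 μM, with or without 100 μM uridine. MTT at 0.25 mg/mL final for 60 min at 37 °C, solubilized in isopropyl alcohol/HCl (1 M), absorbance read at 570 nm. Mean ± SEM, Student t-test against control.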

HEK293 [7] = experiment: Cytotoxicity in HEK293 cells assessed as cell viability at 50 uM after 72 hrs in presence of excess uridine by MTT assay; conditions: human, hek293, 72 h; in short: as §2
[8] = dose 3.0 µM, in the assay text read “at 3 uM” for “at 10 uM”

Structure (SMILES): O=C(O)c1cccc(-c2cn(-c3ccc(-c4cccc5c4OCCO5)cc3)nn2)c1
inhibition [1]: Active | IC50 (ORAI1/STIM1): 1620 nM | Activity (HEK293 [2]): 90.5% | inhibition [3, 8]: 70.9% | inhibition [4]: Active | inhibition [5]: Active

Structure (SMILES): COc1ccc(OC)c(-c2ccc(-n3cc(-c4ccncc4F)nn3)cc2)c1
inhibition ([3]; dose 10.0 µM): -4.9%

Structure (SMILES): COc1ccc(OC)c(-c2ccc(-c3cn(-c4ccncc4)nn3)cc2)c1
inhibition ([3]; dose 10.0 µM): -1.7%

Structure (SMILES): O=C(O)c1cccc(-c2cn(-c3ccc(-c4ccc5c(c4)OCCO5)cc3)nn2)c1
Activity (HEK293 [6]): Non-Toxic | IC50 (ORAI1/STIM1): 1200 nM | Activity (HEK293 [7]): Non-Toxic

Structure (SMILES): O=C(Nc1ccc(-n2nc(C(F)(F)F)cc2C(F)(F)F)cc1)c1ccncc1F
Activity (HEK293 [6]): Toxic | Activity (HEK293 [7]): Toxic

Structure (SMILES): C/C(O)=C(\C#N)C(=O)Nc1ccc(C(F)(F)F)cc1 [TERIFLUNOMIDE]
Activity (HEK293 [6]): Non-Toxic

Structure (SMILES): COc1ccc(OC)c(-c2ccc(-c3cn(-c4ccncc4F)nn3)cc2)c1
inhibition ([3]; dose 10.0 µM): 26.2%

Structure (SMILES): Cc1cccc(F)c1C(=O)Nc1cnc(-c2cc3c(cc2Cl)OC(F)(F)O3)cn1 [ZEGOCRACTIN]
Activity (HEK293 [6]): Toxic | Activity (HEK293 [7]): Toxic

Structure (SMILES): COc1ccccc1-c1ccc(-n2cc(-c3cccc(C(=O)O)c3)nn2)cc1
inhibition ([3]; dose 10.0 µM): 45.9%

Structure (SMILES): COc1ccc(F)c(-c2ccc(-n3cc(-c4cccc(C(=O)O)c4)nn3)cc2)c1
Activity (HEK293 [6]): Non-Toxic | IC50 (ORAI1/STIM1): 361 nM | Activity (HEK293 [2]): 91.1% | Activity (HEK293 [7]): Non-Toxic

Structure (SMILES): O=C(O)c1cccc(-c2cn(-c3ccc(-c4cccc(O)c4)cc3)nn2)c1
inhibition [3, 8]: 0%

Structure (SMILES): O=C(O)c1cccc(-c2cn(-c3ccc(-c4ccc5c(c4)OCO5)cc3)nn2)c1
inhibition ([3]; dose 10.0 µM): 67.3%

More lines, main results first:

inhibition ([3]; dose 10.0 µM): 53%
Structure (SMILES): COc1ccc(-c2ccc(-c3cn(-c4cccc(C(=O)O)c4)nn3)cc2)c(OC)c1

inhibition ([3]; dose 10.0 µM): 57.2%
Structure (SMILES): COc1ccc(OC)c(-c2ccc(-c3cn(-c4ccnc(C(=O)O)c4)nn3)cc2)c1

inhibition [3, 8]: 12%
Structure (SMILES): COc1ccccc1-c1ccc(-c2cn(-c3cccc(C(=O)O)c3)nn2)cc1

IC50 (ORAI1/STIM1): 1790 nM | inhibition ([3]; dose 10.0 µM): 87.8% | inhibition [4]: Active | inhibition [5]: Active
Structure (SMILES): COc1ccc(OC)c(-c2ccc(-c3cn(-c4cccc(C(=O)O)c4)nn3)cc2)c1
Activity (HEK293 [2]): 71.8%

inhibition [3, 8]: 1.8%
Structure (SMILES): O=C(O)c1cccc(-n2cc(-c3ccc(-c4ccccc4)cc3)nn2)c1

inhibition [3, 8]: 54.3%
Structure (SMILES): COc1ccc(-c2ccc(-n3cc(-c4cccc(C(=O)O)c4)nn3)cc2)cc1OC

inhibition ([3]; dose 10.0 µM): 76.2%
Structure (SMILES): COc1ccc(OC)c(-c2ccc(-n3cc(-c4cccc(C(=O)O)c4)nn3)cc2)c1

inhibition ([3]; dose 10.0 µM): 0%
Structure (SMILES): O=C(O)c1cccc(-n2cc(-c3ccc(-c4ccc5c(c4)OCO5)cc3)nn2)c1

inhibition [1]: Active | inhibition [3, 8]: 73.8% | inhibition [4]: Active | inhibition [5]: Active
Structure (SMILES): COc1cc(OC)cc(-c2ccc(-n3cc(-c4cccc(C(=O)O)c4)nn3)cc2)c1

inhibition ([3]; dose 10.0 µM): 0%
Structure (SMILES): CSc1cccc(-c2ccc(-c3cn(-c4cccc(C(=O)O)c4)nn3)cc2)c1

inhibition [1]: Active | IC50 (ORAI1/STIM1): 866 nM | inhibition ([3]; dose 10.0 µM): 88.9% | inhibition [4]: Active | inhibition [5]: Active
Structure (SMILES): COc1ccc(F)c(-c2ccc(-c3cn(-c4cccc(C(=O)O)c4)nn3)cc2)c1
Activity (HEK293 [2]): 92.3%

inhibition ([3]; dose 10.0 µM): 39.6%
Structure (SMILES): COc1ccc(-c2ccc(-c3cn(-c4cccc(C(=O)O)c4)nn3)cc2)cc1OC

inhibition ([3]; dose 10.0 µM): 75.4%
Structure (SMILES): COc1cc(OC)cc(-c2ccc(-c3cn(-c4cccc(C(=O)O)c4)nn3)cc2)c1
